# Measurements from ChEMBL document CHEMBL1123176, “Synthesis and antitumor activity of cyclophosphamide analogues. 4. Preparation, kinetic studies, and anticancer screening of "phenylketophosphamide" and similar compounds related to the cyclophosphamide metabolite aldophosphamide” (1986).
# Experiments:
# [1] = tested on: Mus musculus; assay: Increased life span against L1210 lymphoid leukemia cells in male BDF1 mice at a dose of 10x7 mg/kg; format: functional
# Method in brief: (§1)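 Male BDF1 mice, 6 weeks old, implanted ip with 1 × 10^5 L1210 lymphoid leukemia cells on day 0. Dosing was a single ip dose on day 2 in 10% Me2SO, except where noted: x7 schedules given ip on days 2 through 8; some arms given po; some arms in saline vehicle. Read-outs were % increased life span and survivors on day 60; some runs were duplicated.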
# [2] = tested on: Mus musculus; assay: Compound was ested for antitumor activity against Lewis lung carcinoma cells implanted in female CD2F1 mice at a dose of 50x2 mg/kg; format: functional
# [3] = tested on: Mus musculus; assay: Compound was ested for antitumor activity against Lewis lung carcinoma cells implanted in male CD2F1 mice at a dose of 100x2 mg/kg; format: functional
# [4] = tested on: Mus musculus; assay: Compound was ested for antitumor activity against Lewis lung carcinoma cells implanted in female CD2F1 mice at a dose of 200x2 mg/kg; T=Toxic doxe; format: functional, organism-based
# [5] = tested on: Mus musculus; assay: Number of survivors on the toxicity day (day = 5) at a dose of 400x1 mg/kg; 5/6; format: functional
# [6] = tested on: Mus musculus; assay: Increased life span against L1210 lymphoid leukemia cells in male BDF1 mice at a dose of 50 mg/kg; format: functional; method in brief: as §1
# [7] = tested on: Mus musculus; assay: Number of survivors on day 60 at a dose of 5 x 7 ip administration day 2 through day; format: functional; method in brief: as §1
# [8] = tested on: Mus musculus; assay: Compound was ested for antitumor activity against Lewis lung carcinoma cells implanted in CD2F1 female mice at a dose of 25x2 mg/kg; format: functional
# [9] = tested on: Mus musculus; assay: Increased life span against L1210 lymphoid leukemia cells in male BDF1 mice at a dose of 15 mg/kg; format: functional; method in brief: as §1
# [10] = tested on: Mus musculus; assay: Compound was ested for antitumor activity against Lewis lung carcinoma cells implanted in male CD2F1 mice at a dose of 5x6 mg/kg; format: functional
# [11] = tested on: Mus musculus; assay: Number of survivors on the toxicity day (day = 5) at a dose of 100x1 mg/kg; 6/6; format: functional
# [12] = tested on: Mus musculus; assay: Number of survivors on the toxicity day (day = 5) at a dose of 50x1 mg/kg; 6/6; format: functional
# [13] = tested on: Mus musculus; assay: Increased life span against L1210 lymphoid leukemia cells in male BDF1 mice at a dose of 30 mg/kg; format: functional; method in brief: as §1
# [14] = tested on: Mus musculus; assay: Compound was ested for antitumor activity against Lewis lung carcinoma cells implanted in male CD2F1 mice at a dose of 200x2 mg/kg; format: functional
# [15] = tested on: Mus musculus; assay: Increased life span against L1210 lymphoid leukemia cells in male BDF1 mice at a dose of 5x7 mg/kg; format: functional; method in brief: as §1
# [16] = tested on: Mus musculus; assay: Compound was ested for antitumor activity against Lewis lung carcinoma cells implanted in female CD2F1 mice at a dose of 100x2 mg/kg; format: functional
# [17] = tested on: Mus musculus; assay: Increased life span against L1210 lymphoid leukemia cells in male BDF1 mice at a dose of 7.5 mg/kg; format: functional; method in brief: as §1
# [18] = tested on: Mus musculus; assay: Number of survivors on the toxicity day (day = 21) at a dose of 100x1 mg/kg; 5/7; format: functional
# [19] = tested on: Mus musculus; assay: Number of survivors on day 60 at a dose of 25 mg/kg; 0/7; format: functional; method in brief: as §1
# [20] = tested on: Mus musculus; assay: Compound was ested for antitumor activity against Lewis lung carcinoma cells implanted in male C57BL mice at a dose of 100 mg/kg; format: functional
# [21] = tested on: Mus musculus; assay: Increased life span against L1210 lymphoid leukemia cells in male BDF1 mice at a dose of 25 mg/kg; format: functional; method in brief: as §1
# [22] = tested on: Mus musculus; assay: Number of survivors on day 60 at a dose of 50 mg/kg; 0/7; format: functional; method in brief: as §1
# [23] = tested on: Mus musculus; assay: Number of survivors on day 60 at a dose of 7.5 mg/kg; 0/7; format: functional; method in brief: as §1
# [24] = tested on: Mus musculus; assay: Increased life span against L1210 lymphoid leukemia cells in male BDF1 mice at a dose of 20x7 mg/kg; format: functional; method in brief: as §1
# [25] = tested on: Mus musculus; assay: Number of survivors on the toxicity day (day = 5) at a dose of 200x1 mg/kg; 6/6; format: functional
# [26] = tested on: Mus musculus; assay: Number of survivors on the toxicity day (day = 5) at a dose of 200x1 mg/kg; 5/6; format: functional
# [27] = tested on: Mus musculus; assay: Number of survivors on the toxicity day (day = 5) at a dose of 25x1 mg/kg; 5/6; format: functional
# [28] = tested on: Mus musculus; assay: Compound was ested for antitumor activity against Lewis lung carcinoma cells implanted in male CD2F1 mice at a dose of 400x2 mg/kg; Toxic doxe; format: functional, organism-based
# [29] = tested on: Mus musculus; assay: Increased life span against L1210 lymphoid leukemia cells in male BDF1 mice at a dose of 100 mg/kg; format: functional; conditions: for ILS at 100 mg/kg: Mus musculus, BDF1, L1210, dose 100 mg/kg; method in brief: as §1
# [30] = tested on: Mus musculus; assay: Number of survivors on the toxicity day (day = 15) at a dose of 500x1 mg/kg; 5/6; format: functional
# [31] = tested on: Mus musculus; assay: Compound was ested for antitumor activity against Lewis lung carcinoma cells implanted in female CD2F1 mice at a dose of 125 x1 mg/kg; format: functional
# [32] = tested on: Mus musculus; assay: Compound was ested for antitumor activity against Lewis lung carcinoma cells implanted in female CD2F1 mice at a dose of 250x1 mg/kg; format: functional
# [33] = tested on: Mus musculus; assay: Number of survivors on day 60 at a dose of 400 mg/kg; 5/7; format: functional; method in brief: as §1
# [34] = tested on: Mus musculus; assay: Compound was ested for antitumor activity against Lewis lung carcinoma cells implanted in female CD2F1 mice at a dose of 500x1 mg/kg; format: functional
# [35] = tested on: Mus musculus; assay: Number of survivors on day 60 at a dose of 200 mg/kg; 1/7; format: functional; method in brief: as §1
# [36] = tested on: Mus musculus; assay: Number of survivors on the toxicity day (day = 15) at a dose of 62.5x1 mg/kg; 6/6; format: functional
# [37] = tested on: Mus musculus; assay: Number of survivors on day 60 at a dose of 100 mg/kg; 0/7; format: functional; method in brief: as §1
# [38] = tested on: Mus musculus; assay: Increased life span against L1210 lymphoid leukemia cells in male BDF1 mice at a dose of 400 mg/kg; format: functional; conditions: for ILS at 400 mg/kg: Mus musculus, BDF1, L1210; method in brief: as §1
# [39] = tested on: Mus musculus; assay: Number of survivors on the toxicity day (day = 15) at a dose of 125 x1 mg/kg; 6/6; format: functional
# [40] = tested on: Mus musculus; assay: Number of survivors on the toxicity day (day = 15) at a dose of 250x1 mg/kg; 6/6; format: functional
# [41] = tested on: Mus musculus; assay: Compound was ested for antitumor activity against Lewis lung carcinoma cells implanted in female CD2F1 mice at a dose of 62.5x1 mg/kg; format: functional
# [42] = tested on: Mus musculus; assay: Number of survivors on the toxicity day (day = 15) at a dose of 100x1 mg/kg; format: functional
# [43] = tested on: Mus musculus; assay: Increased life span against L1210 lymphoid leukemia cells in male BDF1 mice at a dose of 200 mg/kg; format: functional; conditions: for ILS at 200 mg/kg: Mus musculus, BDF1, L1210; method in brief: as §1
# [44] = tested on: Mus musculus; assay: Number of survivors on day 60 at a dose of 400 mg/kg; 0/7; format: functional; method in brief: as §1
# [45] = tested on: Mus musculus; assay: Number of survivors on day 60 at a dose of 200 mg/kg; 0/7; format: functional; method in brief: as §1
# [46] = tested on: Mus musculus; assay: Number of survivors on day 60 at a dose of 400 mg/kg; 7/7; format: functional; method in brief: as §1
smiles,measurement,setting,value
NP(=O)(OCCC(=O)c1ccccc1)N(CCCl)CCCl (stereo unspecified),ILS,[1],29.7
same,T/C,[2],223%
same,T/C,[3],221%
same,T/C,[4],Toxic
same,Survivors,[5],5
same,ILS at 50 mg/kg,[6],43.9%
same,Survivors,[7],0
same,T/C,[8],163%
same,ILS at 15 mg/kg,[9],16.3%
same,T/C,[10],106%
same,Survivors,[11],6
same,Survivors,[12],6
same,ILS at 30 mg/kg,[13],35.1%
same,T/C,[14],89%
same,ILS,[15],20.6
same,T/C,[16],92%
same,ILS at 7.5 mg/kg,[17],10.7%
same,Survivors,[18],5
same,Survivors,[19],0
same,T/C,[20],63%
same,ILS at 25 mg/kg,[21],22.9%
same,Survivors,[22],0
same,Survivors,[23],0
same,ILS,[24],58.8
same,Survivors,[25],6
same,Survivors,[26],5
same,Survivors,[27],5
same,T/C,[28],Toxic
same,ILS at 100 mg/kg,[29],-34%
O=C(CCOP(=O)(NCCCl)NCCCl)c1ccccc1,Survivors,[30],5
same,T/C,[31],138%
same,T/C,[32],165%
same,ILS at 50 mg/kg,[6],20.2%
same,Survivors,[33],5
same,T/C,[34],291%
same,Survivors,[35],1
same,Survivors,[36],6
same,Survivors,[37],0
same,ILS at 400 mg/kg,[38],> 443%
same,Survivors,[39],6
same,Survivors,[22],0
same,Survivors,[40],6
same,ILS at 100 mg/kg,[29],51.7%
same,T/C,[41],117%
O=P1(N(CCCl)CCCl)NCCCO1 (stereo unspecified) [CYCLOPHOSPHAMIDE ANHYDROUS],Survivors,[42],7
same,ILS at 200 mg/kg,[43],> 423%
same,Survivors,[37],0
same,ILS at 100 mg/kg,[29],59.6%
same,ILS,[29]; dose 100 mg/kg,52.9%
O=C(CCOP(=O)(NCCCl)N(CCCl)CCCl)c1ccccc1 (stereo unspecified),Survivors,[44],0
same,ILS at 200 mg/kg,[43],60.6%
same,Survivors,[45],0
same,Survivors,[37],0
same,ILS at 400 mg/kg,[38],-19.7%
same,ILS at 100 mg/kg,[29],29.9%
O=P1(NCCCl)OCCCN1CCCl (stereo unspecified) [IFOSFAMIDE],Survivors,[46],7
same,ILS,[43],99.8
same,Survivors,[45],0
same,Survivors,[37],0
same,ILS,[38],>617
same,Survivors,[22],0
